For series [1] the following is noted: itraconazole 200 mg daily; cited from earlier work.
Series [2] is described as follows: Capmatinib/CMN288 pharmacokinetics, inhibition cohort. The series is classed as in vivo, human (healthy subjects). As to conditions: inhibition cohort, healthy subjects, plasma. An outline of the steps: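 Inhibition cohort of healthy subjects (n = 27): a single fasted oral 200 mg dose on day 1, then a 4-day washout. Itraconazole 200 mg was given daily on days 5–14, and 200 mg test compound was dosed 1 h after the sixth itraconazole dose (day 10). Plasma was sampled serially to 96 h after each dose and assayed by validated LC-MS/MS (LLOQ ≈1.0 ng/mL). Test/reference ratios are antilogged point estimates with 2-sided 90%CIs.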

Series [3] in a line: Capmatinib/CMN288 pharmacokinetics, induction cohort. It counts as in vivo, human (healthy subjects). As to conditions: induction cohort, healthy subjects, plasma. An outline of the steps: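 Healthy subjects (induction cohort, n = 26) received a single fasted oral 400 mg dose on day 1, then a 4-day washout. Rifampicin 600 mg was given daily on days 5–13, with 400 mg test compound coadministered with the sixth dose on day 10. Serial plasma was drawn to 72 h after each dose and frozen <–70°C. Parent and metabolite were measured by validated LC-MS/MS (LLOQ ≈1.0 ng/mL). Ratios are antilogged 90%CIs.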

Setting [4] is: single oral capmatinib 200 mg + itraconazole 200 mg/day.
[5] abbreviates: single oral capmatinib 200 mg alone.
Where [6] appears, read: single oral capmatinib 400 mg + rifampicin 600 mg/day.
Setting [7] is: single oral capmatinib 400 mg alone.

The structures appear in SMILES notation.

As to `Cc1nnc2n1-c1ccc(Cl)cc1C(c1ccccc1Cl)=NC2` [triazolam], the “Increase in exposure with itraconazole regimen” value in series [1] is given as 27 fold.

As to `CNC(=O)c1ccc(-c2nn3c(Cc4ccc5ncccc5c4)cnc3[nH]c2=O)cc1F` [CMN288], in series [2] (setting [4]), the “CMN288 AUCinf, geometric mean (geometric CV%)” value (shortened to “CMN288 AUCinf … (geometric CV%)”) is listed as 4290 (42.3) ng · h/mL; the “CMN288 AUCinf, mean (CV%)” value was 4600 (35.7) ng · h/mL; the “CMN288 AUClast, geometric mean (geometric CV%)” value (from here on “CMN288 AUClast … (geometric CV%)”) was 4260 (43.2) ng · h/mL; the “CMN288 AUClast, mean (CV%)” value was 4570 (36.0) ng · h/mL. In series [2] (setting [4]), the “CMN288 Cmax, geometric mean (geometric CV%)” value (from here on “CMN288 Cmax … (geometric CV%)”) is 590 (63.8) ng/mL; the “CMN288 Cmax, mean (CV%)” value is given as 682 (50.8) ng/mL; the “CMN288 tmax, median (range)” value is 2.00 (0.983–4.01) h; the “MR (AUCinf), metabolite-to-parent drug ratio, mean (CV%)” value is listed as 0.572 (25.1). Moreover, in series [2] (setting [4]), the “MR (AUClast), metabolite-to-parent drug ratio, mean (CV%)” value was 0.570 (25.6) and the “MR (Cmax), metabolite-to-parent drug ratio, mean (CV%)” value is 0.462 (29.2). In series [2] (setting [5]), the “CMN288 AUCinf … (geometric CV%)” value is 3640 (36.6) ng · h/mL; the “CMN288 AUCinf, mean (CV%)” value was 3870 (35.5) ng · h/mL; the “CMN288 AUClast … (geometric CV%)” value is reported as 3580 (37.6) ng · h/mL; the “CMN288 AUClast, mean (CV%)” value was 3810 (36.2) ng · h/mL. In addition, in series [2] (setting [5]), the “CMN288 Cmax … (geometric CV%)” value is on record as 665 (48.7) ng/mL; the “CMN288 Cmax, mean (CV%)” value is listed as 736 (47.0) ng/mL; the “CMN288 tmax, median (range)” value is 1.01 (0.968–6.02) h; the “MR (AUCinf), metabolite-to-parent drug ratio, mean (CV%)” value is recorded as 0.699 (25.4). Further, in series [2] (setting [5]), the “MR (AUClast), metabolite-to-parent drug ratio, mean (CV%)” value is listed as 0.685 (27.5) and the “MR (Cmax), metabolite-to-parent drug ratio, mean (CV%)” value is recorded as 0.533 (30.5). Moreover, in series [3] (setting [6]), the “CMN288 AUCinf … (geometric CV%)” value is 5110 (31.9) ng · h/mL; the “CMN288 AUCinf, mean (CV%)” value is given as 5360 (32.1) ng · h/mL; the “CMN288 AUClast … (geometric CV%)” value was 5070 (32.3) ng · h/mL; the “CMN288 AUClast, mean (CV%)” value is recorded as 5320 (32.5) ng · h/mL. In series [3] (setting [6]), the “CMN288 Cmax … (geometric CV%)” value is listed as 1570 (39.8) ng/mL; the “CMN288 Cmax, mean (CV%)” value was 1690 (38.1) ng/mL; the “CMN288 tmax, median (range)” value was 0.998 (0.924–3.00) h; the “MR (AUCinf), metabolite-to-parent drug ratio, mean (CV%)” value was 1.37 (26.0). Besides, in series [3] (setting [6]), the “MR (AUClast), metabolite-to-parent drug ratio, mean (CV%)” value is on record as 1.35 (25.0) and the “MR (Cmax), metabolite-to-parent drug ratio, mean (CV%)” value is reported as 1.17 (28.9). In addition, in series [3] (setting [7]), the “CMN288 AUCinf … (geometric CV%)” value is recorded as 7420 (28.4) ng · h/mL; the “CMN288 AUCinf, mean (CV%)” value was 7710 (30.1) ng · h/mL; the “CMN288 AUClast … (geometric CV%)” value was 7310 (28.4) ng · h/mL; the “CMN288 AUClast, mean (CV%)” value is on record as 7600 (30.2) ng · h/mL. Further, in series [3] (setting [7]), the “CMN288 Cmax … (geometric CV%)” value is given as 1500 (41.4) ng/mL; the “CMN288 Cmax, mean (CV%)” value is 1610 (39.2) ng/mL; the “CMN288 tmax, median (range)” value is reported as 0.994 (0.957–3.00) h; the “MR (AUCinf), metabolite-to-parent drug ratio, mean (CV%)” value was 0.634 (25.2). Further, in series [3] (setting [7]), the “MR (AUClast), metabolite-to-parent drug ratio, mean (CV%)” value is recorded as 0.627 (25.1) and the “MR (Cmax), metabolite-to-parent drug ratio, mean (CV%)” value is on record as 0.492 (30.8).

(Values after PMC10092221 (Journal of Clinical Pharmacology, 2022).)
